Experiments:
[1] = biological target: Estrogen receptor beta (Homo sapiens) (UniProt Q92731); assay: Relative binding affinity for estrogen receptor 2 (ER-beta)
In short: (§1)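 Incubated 3 h at 0°C with 2×10⁻⁹ M [3H]-estradiol plus nine competitor levels. Protamine sulfate separation, logit analysis of 50% displacement. RBA vs estradiol (100%); mean of at least two experiments.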

[2] = biological target: T1, Estrogen receptor (Homo sapiens) (UniProt P03372); assay: Relative binding affinity for estrogen receptor 1 (ER-alpha) of lamb uterine cytosol; settings: Ovis aries; target entry is the homologue from another species
T1 sequence (whole entry): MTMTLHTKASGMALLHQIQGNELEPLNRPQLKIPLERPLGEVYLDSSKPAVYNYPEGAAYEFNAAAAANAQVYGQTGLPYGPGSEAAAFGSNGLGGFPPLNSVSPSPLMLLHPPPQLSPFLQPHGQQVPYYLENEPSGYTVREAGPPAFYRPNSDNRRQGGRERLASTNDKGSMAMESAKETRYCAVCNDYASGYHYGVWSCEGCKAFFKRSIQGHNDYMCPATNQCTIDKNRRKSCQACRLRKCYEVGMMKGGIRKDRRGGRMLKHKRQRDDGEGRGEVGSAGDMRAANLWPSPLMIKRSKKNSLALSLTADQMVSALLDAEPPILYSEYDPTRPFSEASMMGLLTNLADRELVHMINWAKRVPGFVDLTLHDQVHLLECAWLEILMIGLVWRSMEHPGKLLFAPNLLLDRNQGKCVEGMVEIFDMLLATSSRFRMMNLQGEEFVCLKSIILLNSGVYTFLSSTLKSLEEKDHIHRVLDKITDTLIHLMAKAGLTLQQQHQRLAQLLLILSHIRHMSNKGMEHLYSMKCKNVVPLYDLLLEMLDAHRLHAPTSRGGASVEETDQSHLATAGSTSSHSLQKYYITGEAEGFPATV
In short: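 Cytosol from frozen sheep (lamb) uteri in 0.05 M Tris-HCl, 0.25 M sucrose, 0.1% β-mercaptoethanol, pH 7.4. Incubated 3 h at 0°C with 2×10⁻⁹ M [6,7-3H]-estradiol and nine competitor concentrations. Bound and free separated by protamine sulfate precipitation. 50% displacement concentration from logit plot; RBA relative to estradiol = 100%; mean of at least two experiments.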

[3] = Relative binding affinity for purified estrogen receptor 1 (ER-alpha); in short: as §1
[4] = Partition coefficient (logP); assay type: physicochemical; settings: octanol/water
In short: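 Reversed-phase HPLC on a C-8 column. Capacity factors k' extrapolated to 100% aqueous component to give k'w; logPo/w = 0.13418 + 0.98452 log k'w.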

Sequence of Estrogen receptor beta (Homo sapiens) (Q92731 whole entry): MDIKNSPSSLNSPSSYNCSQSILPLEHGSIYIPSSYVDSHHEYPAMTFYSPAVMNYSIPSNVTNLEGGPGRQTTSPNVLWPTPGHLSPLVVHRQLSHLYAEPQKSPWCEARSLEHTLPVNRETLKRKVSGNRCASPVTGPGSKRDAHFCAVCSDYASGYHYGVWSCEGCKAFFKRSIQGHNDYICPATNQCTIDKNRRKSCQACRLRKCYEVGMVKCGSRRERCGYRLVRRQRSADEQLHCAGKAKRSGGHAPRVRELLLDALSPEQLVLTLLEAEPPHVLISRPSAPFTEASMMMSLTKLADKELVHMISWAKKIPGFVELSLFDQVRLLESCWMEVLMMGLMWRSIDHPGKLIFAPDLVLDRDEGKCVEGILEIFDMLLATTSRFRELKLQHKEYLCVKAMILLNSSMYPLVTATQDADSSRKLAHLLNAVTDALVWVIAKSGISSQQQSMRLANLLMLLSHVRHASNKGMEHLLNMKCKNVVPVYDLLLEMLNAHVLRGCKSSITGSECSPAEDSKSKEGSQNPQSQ

What does the source list for `CCC(=C(c1ccc(O)cc1)c1ccc(O)cc1)c1ccccc1`?
RBA [1]: 101%; RBA [2]: 6.8%; RBA [3]: 47.5%; logP [4]: 4.4

From ChEMBL document CHEMBL1139535, “Modification of the estrogenic properties of diphenols by the incorporation of ferrocene. Generation of antiproliferative effects in vitro” (J Med Chem, 2005)
